This is a sample that favours compounds with a hit; in the whole collection about 29% have one here.
CYP2C19 inhib – blocks human cytochrome P450 2C19. CYP2C19 Supersomes, luciferin-H EGE luminescence, 30 min. inhibition, % at 5 µM. hit rate 21% among 96,000;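 active means CYP2C19 inhibition above a set limit at 5 µM in the primary screen, cut at about 50% in these data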;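 further: plate controls were negative control wells for no effect and 2.5 mM tranylcypromine positive control for full effect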
CYP2C9 inh – human CYP2C9 inhibition. hit rate 20% among 96,000. inhibition, % at 5 µM. CYP2C9 Supersomes, luciferin-H conversion, luminescence;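 active means blocking of liver enzyme CYP2C9 beyond about 50% at 5 µM, limit read from the data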
Target sequence (P11712 whole entry, looked up): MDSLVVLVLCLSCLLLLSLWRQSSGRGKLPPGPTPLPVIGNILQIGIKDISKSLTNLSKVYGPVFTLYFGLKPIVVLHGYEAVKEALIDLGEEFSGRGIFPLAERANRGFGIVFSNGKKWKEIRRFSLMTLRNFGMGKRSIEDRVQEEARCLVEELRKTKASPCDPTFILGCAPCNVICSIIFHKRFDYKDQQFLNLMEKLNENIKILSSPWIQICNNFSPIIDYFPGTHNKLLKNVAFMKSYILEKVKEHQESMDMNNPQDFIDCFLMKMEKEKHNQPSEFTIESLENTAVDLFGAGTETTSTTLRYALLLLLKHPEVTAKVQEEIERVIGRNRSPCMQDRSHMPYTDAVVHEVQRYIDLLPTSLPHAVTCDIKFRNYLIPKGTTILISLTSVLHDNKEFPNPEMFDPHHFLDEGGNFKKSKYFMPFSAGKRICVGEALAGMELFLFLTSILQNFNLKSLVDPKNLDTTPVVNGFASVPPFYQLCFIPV
Ecoli WT expand – blocks growth of wild type E. coli BW25113. OD600 absorbance. growth inhibition, % at 100 µM. hit rate 0.15% among 98,000;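 active means growth inhibition above about 50% at one test dose, limit read from the data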;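 further: growth measured after 20 h incubation at 37 °C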
Ecoli tolC – blocks growth of E. coli BW25113 tolC mutant. OD615. growth inhibition, % at 10 µM (by protocol). hit rate 2.2% among 65,000. AID 573;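 active means growth inhibition at or above a cutoff equal to the mean over every tested compound plus 3 SD, cut at about 60% in these data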;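 further: growth measured after 20 h incubation at 37 °C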
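Signal: optical density read at 615 nm; Assay system: E. coli ΔtolC::kan strain BW25113; Times: 20 h incubation with compound, 37 °C; Dosing: 10 µM final, single dose.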
CYP2C19 act – activators of human cytochrome P450 2C19. P33261. recombinant CYP2C19, luciferin-H EGE luminescence; hits give high values; 0 = fully inhibited enzyme, 1 = untreated enzyme. activation factor at 5 µM. 96,000 tested, under 10 active;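 active means activation factor of at least 2 at 5 µM in the primary screen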;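 further: 0 = wells with 2.5 mM tranylcypromine and 1 = vehicle-only wells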
CYP2C9 activ – increases human cytochrome P450 2C9 activity; P11712; recombinant CYP2C9, luciferin-H conversion, luminescence; hits give high values; factor 1 = untreated enzyme, 0 = blocked; activation factor at 5 µM; hit rate 1.4% among 96,000; AID 1024;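 active means activation factor of 2 or more for CYP2C9 at a 5 µM dose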;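 further: 0 = sulfaphenazole-blocked wells and 1 = vehicle-only wells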
* marks the source's active call; other numbers are inactive results; . = not tested or not shown.

SMILES	CYP2C19 inhib	CYP2C9 inh	Ecoli WT expand	Ecoli tolC	CYP2C19 act	CYP2C9 activ
Cc1nn(Cc2ccccc2)c(C)c1NC(=O)c1noc2c1CCc1ccccc1-2	37.7	61.2*	0.0	.	0.6	0.4
Cc1ccc2c(c1)N(CC(=O)NCCc1c[nH]c3ccccc13)C(=O)CO2	93.1*	27.1	-9.0	20.0	0.1	0.7
N#Cc1cn(CC(=O)NCC2CCCO2)c2ccccc12 (stereo not drawn)	44.0	10.9	0.0	-4.4	0.6	0.9
CN(C)c1ccc(C2C3=C(CCCC3=O)OC3=C2C(=O)CCC3)cc1	-0.8	0.2	1.0	1.2	1	1
COc1ccccc1NC(=O)CN1C(=O)C(C)Oc2ccccc21 (stereo not drawn)	84.7*	61.2*	7.0	-3.0	0.2	0.4
Nc1ccc(S(=O)(=O)Nc2ncccn2)cc1	.	.	.	13.1	.	.
Cc1cc(C)nc(-n2nc(C)cc2NC(=O)CN2CCC(C)CC2)n1	3.4	30.7	0.0	11.6	1	0.7
Cc1ccc(C)c(-c2csc(N)c2C(=O)OC(C)C)c1	69.2*	67.0*	11.0	.	0.3	0.3
COc1ccc(C(=O)Oc2ccc3oc(=O)sc3c2)cc1	-5.0	4.4	-11.0	.	1.1	1
COc1ccc(NC(=O)C2CCC(CNc3c(N4CCCCC4)c(=O)c3=O)CC2)cc1OC (stereo not drawn)	18.6	36.5	0.0	.	0.8	0.6
Cc1cc(N2CCN(S(=O)(=O)c3ccc(Cl)cc3)CC2)c2ccccc2n1	82.4*	40.5	3.0	36.7	0.2	0.6
Cc1ccnc(NC(=O)Nc2cccc(F)c2)c1	32.7	16.2	-4.0	2.3	0.7	0.8
O=C(CCCN1C(=O)c2ccccc2C1=O)N1CCC(c2ccccc2)C1 (stereo not drawn)	79.2*	66.9*	1.0	5.4	0.2	0.3
O=C(Nc1ccc(-c2nc3ccccc3o2)cc1)C1CCCO1 (stereo not drawn)	7.3	-28.4	-3.0	18.1	0.9	1.3
Cc1cc(C(=O)CN2CC(C)OC(C)C2)c(C)n1-c1ccccc1 (stereo not drawn)	4.4	8.2	3.0	1.6	1	0.9
C/C(Sc1nnc(Cc2ccccc2)o1)=C(/O)c1ccccc1	61.4*	67.5*	-7.0	2.3	0.4	0.3
O=c1[nH]cnc2c([N+](=O)[O-])cccc12	-12.7	-12.2	3.0	.	1.1	1.1
COc1ccc2nc(SCC(=O)Nc3ccccc3C)[nH]c2c1	67.7*	87.8*	6.0	.	0.3	0.1
CCCCNC(=O)C1CCN(S(=O)(=O)c2cnc[nH]2)CC1	17.9	49.0	4.0	-25.9	0.8	0.5
COc1ccc(OC)c(S(=O)(=O)N2C(C)CCCC2C)c1 (stereo not drawn)	93.2*	85.4*	-2.0	2.3	0.1	0.1
CONC(=O)C1CCN(C(=O)OCc2ccccc2)CC1	22.4	-26.7	2.0	.	0.8	1.3
COc1ccccc1CNC(=O)C(C)NS(=O)(=O)c1ccc(C)cc1 (stereo not drawn)	20.3	-108.0	0.0	3.0	0.8	2.1*
O=C(COC(=O)c1c2ccccc2cc2ccccc12)Nc1ncc(C(F)(F)F)cc1Cl	6.6	16.6	-8.0	.	0.9	0.8
Cc1ccc(NC(=O)C2CCCN(S(=O)(=O)c3cnc[nH]3)C2)cc1F (stereo not drawn)	93.9*	86.6*	6.0	-0.6	0.1	0.1
CC(OC(=O)c1cccnc1SCc1cc(=O)n2ccccc2n1)c1ccccn1 (stereo not drawn)	35.5	60.5*	4.0	.	0.6	0.4
SMILES	CYP2C19 inhib	CYP2C9 inh	Ecoli WT expand	Ecoli tolC	CYP2C19 act	CYP2C9 activ
CCN1CCN(Cc2nc3c(c(=O)n(C)c(=O)n3C)n2Cc2cccc3ccccc23)CC1	6.5	7.7	0.0	-8.1	0.9	0.9
COc1ccccc1CN(C)C(=O)C1COc2ccccc2O1 (stereo not drawn)	98.5*	47.0	-1.0	3.1	0	0.5
COc1ccc(-c2cc(OC(=O)c3ccc(F)cc3)c3c(C)oc(C)c3c(=O)c2)cc1	-0.5	55.9*	-12.0	.	1	0.4
COc1ccccc1-c1nnc(SCC(=O)N2CCOCC2)o1	.	.	.	-10.3	.	.
O=CNC(=O)c1ccccc1C(=O)O	-8.7	-17.0	5.0	6.7	1.1	1.2
COc1ccc(C(C#N)Nc2ccccc2)cc1 (stereo not drawn)	17.8	8.2	-3.0	.	0.8	0.9
CCOC(=O)c1sc(N(Cc2ccccc2)C(=O)CSc2ncn[nH]2)nc1C	4.9	78.8*	1.0	.	1	0.2
COc1ccc(C(=O)NCc2oc(-c3ccccc3)cc2C(=O)O)cc1	3.3	42.5	-10.0	34.3	1	0.6
COc1cccc(COc2ccccc2C2Nc3ccc(Br)cc3C(=O)N2NC(=O)c2ccncc2)c1 (stereo not drawn)	68.9*	84.8*	-4.0	.	0.3	0.2
CC1CCc2nn(CC(=O)NC3CCCC3)cc2C1 (stereo not drawn)	59.0*	28.6	-6.0	-10.6	0.4	0.7
CCOC(=O)c1ccc(NC(=O)CC2COc3ccccc3O2)cc1 (stereo not drawn)	25.4	63.4*	-6.0	43.2	0.7	0.4
Cc1ccc(NC(=O)/C(C#N)=C/c2ccc(C)s2)c(C)c1	11.1	1.4	-12.0	.	0.9	1
CCC(C)c1ccc2oc(-c3ccc(NC(=O)Cn4cnc5c(=O)n(C)c(=O)n(C)c54)cc3)nc2c1 (stereo not drawn)	11.8	48.2	-10.0	-9.1	0.9	0.5
CN(C(=O)CSC1=Nc2ccccc2C2=NC(c3ccccc3)C(=O)N12)C1CCCCC1 (stereo not drawn)	15.8	41.4	-16.0	.	0.8	0.6
CCc1nc2ccccc2n1CCC(C)C	41.6	22.3	-1.0	26.2	0.6	0.8
C/C(CC(=O)NCc1ccco1)=N\NC(=O)Cc1ccccc1	6.6	0.5	22.0	.	0.9	1
CCCCNC(=O)CC1C(=O)N(Cc2ccccc2)C(C)c2nc3ccccc3n21 (stereo not drawn)	71.4*	33.3	4.0	-3.3	0.3	0.7
COc1ccc(CCNC(=O)c2sc(=S)n(C)c2N)cc1	42.0	60.5*	-5.0	2.0	0.6	0.4
Cc1cc(C)nc(N(C#N)S(=O)(=O)c2ccccc2)n1	19.7	37.5	-5.0	-19.4	0.8	0.6
O=C(CS(=O)(=O)c1c[nH]c2ccccc12)NC1CCCCC1	50.9*	-66.0	7.0	.	0.5	1.7
COc1ccc(Nc2nc(N)nc(CN3CCC(Cc4ccccc4)CC3)n2)cc1	7.6	21.8	14.0	27.9	0.9	0.8
O=C(NCCc1cccc(Cl)c1)c1cccnc1	40.4	-2.1	3.0	-3.9	0.6	1
Cc1c(NC(=O)c2n[nH]c(=O)c3ccccc23)c(=O)n(-c2ccccc2)n1C	-19.9	-27.3	-3.0	.	1.2	1.3
Cc1c(Cl)c([N+](=O)[O-])nn1CC(=O)NC12CC3CC(CC(C3)C1)C2	79.0*	23.5	8.0	.	0.2	0.8

Screening data deposited in PubChem BioAssay by several laboratories.
